Test [1] deals with LNCaP. The test can be described thus: Cytotoxicity against human LNCAP cells assessed as growth inhibition at 2 to 20 uM after 144 hrs by SRB assay. It is filed as functional, cell-based. The essentials:
(§1)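 LNCaP and AR-overexpressing LNCaP-AR (3–5-fold higher AR) prostate cancer cells were incubated 144 h with scalar concentrations from 0.02 to 20 μM. Sulforhodamine B read-out was used for growth inhibition (IG50) and cytocidal (LC50) values. Results are the average of three independent experiments.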
For orientation: In SRB staining, fixed cells bind dye roughly in proportion to their protein.

The subject of another test is LNCaP-AR. Description: Cytotoxicity against human LNCaP-AR cells assessed as growth inhibition at 2 to 20 uM after 144 hrs by SRB assay relative to control. Type of test: functional, cell-based. The gist of the method:
as §1

Test [2] addresses T1, Androgen receptor (Homo sapiens) (UniProt P10275).
T1 sequence (whole entry): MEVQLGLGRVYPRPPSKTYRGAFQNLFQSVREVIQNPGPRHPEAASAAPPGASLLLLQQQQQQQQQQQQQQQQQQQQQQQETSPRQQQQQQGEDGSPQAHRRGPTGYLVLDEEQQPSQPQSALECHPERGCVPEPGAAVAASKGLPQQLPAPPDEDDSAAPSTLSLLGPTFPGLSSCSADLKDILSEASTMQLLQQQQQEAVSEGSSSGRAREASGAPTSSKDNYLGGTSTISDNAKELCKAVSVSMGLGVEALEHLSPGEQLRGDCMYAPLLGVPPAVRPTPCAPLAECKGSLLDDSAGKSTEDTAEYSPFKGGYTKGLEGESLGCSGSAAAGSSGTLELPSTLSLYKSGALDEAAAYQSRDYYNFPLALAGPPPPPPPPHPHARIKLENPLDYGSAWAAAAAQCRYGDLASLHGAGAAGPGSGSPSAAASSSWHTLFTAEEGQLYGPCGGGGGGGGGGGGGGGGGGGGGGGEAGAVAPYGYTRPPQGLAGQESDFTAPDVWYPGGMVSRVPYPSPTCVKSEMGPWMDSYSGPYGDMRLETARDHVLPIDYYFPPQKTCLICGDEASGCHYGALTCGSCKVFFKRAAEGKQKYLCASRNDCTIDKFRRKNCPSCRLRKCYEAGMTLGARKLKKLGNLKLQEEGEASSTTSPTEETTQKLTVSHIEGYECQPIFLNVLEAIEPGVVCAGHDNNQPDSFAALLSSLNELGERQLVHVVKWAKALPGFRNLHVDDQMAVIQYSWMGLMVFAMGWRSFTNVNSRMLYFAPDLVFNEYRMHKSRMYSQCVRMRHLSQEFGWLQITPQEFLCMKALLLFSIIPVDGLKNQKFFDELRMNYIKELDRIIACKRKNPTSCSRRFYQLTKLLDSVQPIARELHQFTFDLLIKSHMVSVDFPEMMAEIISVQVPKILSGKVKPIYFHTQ
Description: Antagonist activity at human AR expressed in COS7 cells receptor assessed as inhibition of R1881-induced transcriptional activation at 10 uM by ARE-luciferase reporter gene assay. Type of test: functional, cell-based. To be noted: COS-7. The gist of the method:
(§2)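 AR-negative Cos-7 cells plated subconfluent (60–70%) in phenol red-free DMEM with 5% charcoal-stripped serum for 48 h, then cotransfected with 0.3 μg 3416-pTK-TATA-Luc and 1.5 μg pSG5-hAR or empty pSG5. After 24 h, stimulated 24 h with 10 nM R1881 plus compounds. Lysate luciferase as fold induction; hAR checked by Western blot; three experiments.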
In general terms: Reporter assays use an easily measured gene product as a stand-in for the process of interest.

Test [3] deals with T1, Androgen receptor (Homo sapiens). The test can be described thus: Antagonist activity at AR receptor in human LNCAP cells assessed as inhibition of R1881-induced transcriptional activation at 10 nM to 10 uM by ARE-uciferase reporter gene assay. It is filed as functional, cell-based. The gist of the method: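 LNCaP cells at 60–70% confluence, plated in phenol red-free DMEM with 5% charcoal-stripped serum, then transfected after 48 h with 0.3 μg 3416-pTK-TATA-Luc reporter. 24 h later, stimulated for 24 h with 10 nM R1881 with or without test compound (10 nM–10 μM). Luciferase activity in lysates was expressed as fold induction. Three independent experiments were averaged.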

For test [4], the system named is LNCaP. The test can be described thus: Induction of apoptosis in human LNCAP cells at 20 uM after 144 hrs by […]. Type of test: functional.
Test [5] addresses T1, Androgen receptor (Homo sapiens). Description: Agonist activity at AR receptor in human LNCAP cells at 10 nM to 10 uM by ARE-luciferase reporter gene assay. Type of test: functional, cell-based. The gist of the method: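 Androgen-responsive LNCaP cells plated subconfluent (60–70%) in phenol red-free DMEM with 5% charcoal-stripped serum for 48 h, then transfected with 0.3 μg 3416-pTK-TATA-Luc ARE reporter. After 24 h, cells were exposed for 24 h to compounds (10 nM to 10 μM) without or with 10 nM R1881. Lysate luciferase expressed as fold induction; three independent experiments.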

Test [6] has as its system LNCaP. The test can be described thus: Cytocidal activity in against human LNCAP cells after 144 hrs by SRB assay. It is filed as functional. To be noted: read-out: LC50 (the source's name). The gist of the method:
as §1

Test [7] in a line: Cytocidal activity in human LNCaP-AR cells after 144 hrs by SRB assay. Type of test: functional. The settings on record: read-out: LC50 (the source's name). The gist of the method: as §1
Test [8] is described as follows: Induction of apoptosis in human LNCaP-AR cells at 20 uM after 144 hrs by propidium iodide staining based flow cytometry analysis. It is filed as functional.
Test [9] can be described thus: Growth inhibition in human LNCaP-AR cells after 144 hrs by SRB assay. It is filed as functional. The essentials:
as §1

Test [10] deals with T1, Androgen receptor (Homo sapiens). Description: Antagonist activity at human AR expressed in COS7 cells receptor assessed as inhibition of androgen-induced transcriptional activation at 10 nM to 10 uM by ARE-luciferase reporter gene assay. It is filed as functional, cell-based. The settings on record: COS-7. The gist of the method: as §2

Calls of active or inactive are those of the source. The calls are words filed in the database; no cut-off is given here.

As to `C[C@@]1(CS(=O)(=O)c2ccc(F)cc2)NC(=O)N(c2ccc(C#N)c(C(F)(F)F)c2)C1=O`, the “growth inhibition (GI)” value with LNCaP [1] was “Active”.

As to `Cc1ccc(S(=O)(=O)N[C@@](C)(CS(=O)(=O)c2ccc(F)cc2)C(=O)Nc2ccc(C#N)c(C(F)(F)F)c2)cc1`, the “growth inhibition (GI)” value in the test on LNCaP [1] was “Active”.

Regarding `C[C@@]1(CS(=O)(=O)c2ccc(F)cc2)NC(=S)N(c2ccc(C#N)c(C(F)(F)F)c2)C1=O`, the “growth inhibition (GI)” value in the test with LNCaP [1] is “Active”.

As for `C[C@]1(CS(=O)(=O)c2ccc(F)cc2)NC(=S)N(c2ccc(C#N)c(C(F)(F)F)c2)C1=O`, the “growth inhibition (GI)” value with LNCaP [1] is “Active”.

`C[C@@](N)(CS(=O)(=O)c1ccc(F)cc1)C(=O)Nc1ccc(C#N)c(C(F)(F)F)c1`: the “growth inhibition (GI)” value in the test with LNCaP [1] is “Active”.

As for `Cc1ccc(S(=O)(=O)N[C@](C)(CS(=O)(=O)c2ccc(F)cc2)C(=O)Nc2ccc(C#N)c(C(F)(F)F)c2)cc1`, the “growth inhibition (GI)” value in the test with LNCaP-AR and in the test on LNCaP [1] was “Active” in each case. In addition, the inhibition result in test [2] and in [3] was “Active” throughout. Besides, the Activity in the test with LNCaP [4] worked out at 80.5%; in [8] it was 91.6%. The outcome in test [5] was inactive. The CC50 (with LNCaP [6]; in test [7]) was 18.3 µM each time.

On to `C[C@](N)(CS(=O)(=O)c1ccc(F)cc1)C(=O)Nc1ccc(C#N)c(C(F)(F)F)c1`, for which, in the test on LNCaP [1], the “growth inhibition (GI)” value was “Active”.

Take `C[C@](O)(CS(=O)(=O)c1ccc(F)cc1)C(=O)Nc1ccc(C#N)c(C(F)(F)F)c1` [(R)-BICALUTAMIDE]: in the test on LNCaP-AR, the “growth inhibition (GI)” value was “inactive”. The Activity (in the test with LNCaP [4]; in test [8]) was 2.1% in each case. In the test on LNCaP [6], the CC50 was less than 1.8 µM. The “growth inhibition (GI)” value in the test with LNCaP [1] was “Active”. In addition, the IG50 in [9] was less than 1.8 µM.

With `C[C@]1(CS(=O)(=O)c2ccc(F)cc2)NC(=O)N(c2ccc(C#N)c(C(F)(F)F)c2)C1=O`, the “growth inhibition (GI)” value in the test with LNCaP [1] was “Active”.

Consider `CC(C)(C)S(=O)(=O)N[C@@](C)(CS(=O)(=O)c1ccc(F)cc1)C(=O)Nc1ccc(C#N)c(C(F)(F)F)c1`, for which the “growth inhibition (GI)” value in the test with LNCaP [1] was “Active”.

On to `C[C@](N)(COc1ccc(C#N)cc1)C(=O)Nc1ccc(C#N)c(C(F)(F)F)c1`, for which, in [10], the outcome was Active. In addition, in [2], the inhibition entry is “inactive”.

On to `C[C@@]1(COc2ccc(C#N)cc2)NC(=O)N(c2ccc(C#N)c(C(F)(F)F)c2)C1=O`, for which the outcome in test [10] and in test [5] was inactive.

Regarding `CC(C)(C)S(=O)(=O)N[C@](C)(CS(=O)(=O)c1ccc(F)cc1)C(=O)Nc1ccc(C#N)c(C(F)(F)F)c1`, the “growth inhibition (GI)” value in the test on LNCaP-AR and with LNCaP [1] was “Active” each time.
